Screening data from PubChem BioAssay.
PPC-1+TRAIL kill: PPC-1 cancer cell killing with TRAIL present. PPC-1 cells + TRAIL, ATPLite viability luminescence. cell killing (% activity), % at 4 µM or 5 µM. 220,000 tested, 0.41% active. AID 1443;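 active means cell killing above 50% in the first pass at 4 µM, then a duplicate retest at 5 µM averaging 50% or more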;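 further: plate controls were cells with TRAIL plus DMSO for no effect and medium-only wells lacking cells for full effect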
C8 TRAIL sens: caspase-8 TRAIL sensitization; 360,000 tested, 1% active; inhibition (viability loss, TRAIL sensitization), % at 10 µM; NB7+C8 cells + TRAIL, ATPlite viability luminescence;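 active means compounds causing at least 50% loss of cell viability in the single-dose screen, relative to plate controls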
FLuc stim CS: firefly luciferase counter-screen for stimulation assays. P08659. ATPlite luciferase biochemical, luminescence, 10 min; 0 = ATP-free wells, 1 = DMSO control. activation factor at 10 µM. 200,000 tested, under 10 active;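 active means luciferase activation factor, scaled between plate controls, of at least 2 with compound at 10 µM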
Target sequence (P08659 whole entry, looked up): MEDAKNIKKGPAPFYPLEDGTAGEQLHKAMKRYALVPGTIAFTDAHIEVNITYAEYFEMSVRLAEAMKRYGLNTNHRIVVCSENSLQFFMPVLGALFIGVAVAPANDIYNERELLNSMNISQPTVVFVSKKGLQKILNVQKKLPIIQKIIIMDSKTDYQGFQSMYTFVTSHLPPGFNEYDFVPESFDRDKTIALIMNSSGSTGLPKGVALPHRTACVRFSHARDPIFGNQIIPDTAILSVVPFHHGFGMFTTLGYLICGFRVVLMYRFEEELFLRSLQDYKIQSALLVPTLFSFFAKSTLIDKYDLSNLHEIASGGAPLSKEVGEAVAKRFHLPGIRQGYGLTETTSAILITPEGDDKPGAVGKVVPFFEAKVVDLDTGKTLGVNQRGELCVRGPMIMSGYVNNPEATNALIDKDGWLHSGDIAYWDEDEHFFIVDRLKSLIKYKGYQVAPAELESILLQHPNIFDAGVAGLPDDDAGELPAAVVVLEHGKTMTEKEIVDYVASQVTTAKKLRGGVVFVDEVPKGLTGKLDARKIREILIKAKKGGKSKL
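Assay system: Luciferase/luciferin detection reagent, cell-free biochemical luciferase assay / Read-out: luciferase activation / Benchmarks: No-ATP low control, compound-free enzyme-plus-ATP high control / Medium: PBS buffer for ATP / Detection: luminescence measurement of luciferase light output / Schedule: 10 min at ambient temperature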
FLuc inhib CS: counter-screen for luciferase assay inhibitors: firefly luciferase inhibition; P08659; ATPLite firefly luciferase biochemical luminescence, 10 min; inhibition, % at 10 µM; 200,000 tested, 1.5% active;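 active means inhibition above about 50% when tested at 10 µM, limit read from the data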
The depositor's hits bear a star; x = no result shown. In the library only some 1.5% were active in any assay of this set; here they are far more common.

SMILES | PPC-1+TRAIL kill | C8 TRAIL sens | FLuc stim CS | FLuc inhib CS
Cc1sc(NC(=O)C2CCCCC2C(=O)O)c(C(N)=O)c1-c1ccccc1 (configuration not stated) | 15 | 30 | 0.5 | 55*
Cc1cccc(OCC(=O)Nc2ccc3c(c2)OCCO3)c1 | 17 | 23 | 0.5 | 54*
O=C(NNS(=O)(=O)c1cc(Cl)cc(Cl)c1)c1sccc1-n1cccc1 | 6 | -8 | 1 | -4
Cc1cc(=O)nc2c3ccccc3n(CC(=O)Nc3ccccc3Br)n12 | 8 | -9 | x | x
O=C(/C=C/c1ccc2c(c1)OCO2)c1ccc(O)cc1O | x | 10 | x | x
COc1ccc(C(C)(O)c2nc(-c3cccs3)cs2)cc1 (configuration not stated) | x | 8 | x | x
COc1ccc(-n2ncc(N(C)n3cccc3)c(Cl)c2=O)cc1 | 19 | 35 | 0.5 | 54*
Oc1ccccc1-c1cc(-c2ccc3c(c2)OCCO3)n[nH]1 | 43 | 53* | 0.3 | 66*
COc1ccc(-n2ncc3c(N4CCCCC4)ncnc32)cc1 | x | 89* | 0.1 | 94*
CCOc1ccc(C(=O)Nc2nnn(CC)n2)cc1 | -4 | 37 | 0.4 | 60*
CN(C)CCCN(C(=O)c1ccc(S(=O)(=O)N2CCc3ccccc3C2)cc1)c1nc2c(F)cc(F)cc2s1 | x | 29 | x | x
O=C(Oc1c(CN2CCOCC2)cc(Cl)c2cccnc12)c1ccccc1F | 23 | 54* | 1 | -3
O=C(Nc1ccncc1)c1ccc(F)cc1 | 4 | -15 | 1 | 4
Clc1ccc(-c2cnn3c(-c4ccncc4)ccnc23)cc1 | 42 | 25 | 0.3 | 68*
Cc1ccc(/C(N)=N/OC(=O)c2ccc3c(c2)OCO3)cc1 | 25 | 40 | 0.2 | 78*
Cc1cccn2cc(-c3ccc(F)cc3)nc12 | 4 | 19 | 0.4 | 59*
Cc1ccc(-c2nc3cc(NC(=O)C(C)C)ccc3o2)cc1C | 22 | 37 | 0.4 | 56*
CSc1nc(N(C)CCO)c2sc3nc(-c4ccco4)c4c(c3c2n1)CCC4 | 6 | -2 | 1 | -5
O=C(CC1C[C@H](C(=O)N2CCCCC2)[C@@]2(CCc3ccccc3)c3[nH]c4ccccc4c3CCN2C1=O)NCCC1=CCCCC1 (some centres not stated) | x | 4 | x | x
C(=C\c1ccc2ccccc2n1)/c1ccccc1 | 44 | 73* | x | x
CN(C)c1ccc(N=Nc2ccccc2Br)cc1 | x | 55* | x | x
O=C(Nc1ccc2c(c1)OCO2)c1noc2c1CCCC2 | x | 23 | x | x
Cc1ccc(-n2nnc(-c3cnc4ccccc4c3)n2)cc1 | 14 | 36 | 0.5 | 54*
Cc1ccc(C)n1-c1ccc(-c2nnc3n2CCCCC3)s1 | 4 | 4 | 1 | -4
Cc1cc(/C=N/NC(=O)c2cccc(F)c2)c(C)n1-c1ccccc1 | 16 | 27 | 0.2 | 79*
SMILES | PPC-1+TRAIL kill | C8 TRAIL sens | FLuc stim CS | FLuc inhib CS
CN(C)C1(CN=Cc2cc(Cl)cc([N+](=O)[O-])c2O)CCCCC1 | x | 5 | x | x
O=C(Nc1cccc(S(=O)(=O)N2CCCC2)c1)[C@@H]1O[C@H](CO)[C@@H](O)[C@H]1O | x | -9 | x | x
CCOc1ccc2nc(NC(=O)c3ccc(C)o3)sc2c1 | x | 58* | x | x
CCC(=O)Nc1ccc2oc(-c3cccc(C)c3)nc2c1 | 45 | 60* | 0.3 | 71*
CC1=C(C(=O)N2CCOCC2)CC(CC(=O)NC2CCCC2)C(=O)N1Cc1ccc(F)cc1 (configuration not stated) | x | 3 | x | x
Cc1nc2cc(NC(=O)N3c4ccccc4CC3C)ccc2o1 (configuration not stated) | 34 | 2 | 0.4 | 62*
CC(C)C[C@@H](CN1CCCC1CN1C(=S)NC[C@@H]1Cc1ccc(O)cc1)N1C[C@H](Cc2ccc(O)cc2)N(CC2CCCCCC2)C1=S (some centres not stated) | x | 53* | x | x
Cc1ccc(NC2=C(N3CCOCC3)C(=O)c3ccccc3C2=O)cc1 | 4 | 56* | 0.4 | 56*
COc1ccc2nc(NN=C(C)c3ccccn3)cc(C)c2c1 | x | 69* | x | x
O=C(NCCCN1CCOCC1)c1ccc2c(=O)n(Cc3ccc(Cl)cc3)c(=S)[nH]c2c1 | x | 8 | x | x
Cc1ccc(-c2nnc(-c3ccc4c(c3)OCO4)o2)cc1 | 55* | 49 | 0.5 | 52*
Cc1c(Cl)ccc2c(C(N)=O)cc(-c3ccccn3)nc12 | 8 | -10 | 1 | -4
COCc1cc(C)nc(SCc2nc3ccccc3c(=O)[nH]2)c1C#N | -5 | 3 | 1.1 | -5
CCCCCCN1C[C@@H](n2cc(-c3ccc(F)cc3)nn2)[C@H](O)C[C@@H]1c1ccccc1 | x | 9 | x | x
Cc1nc(Cc2nnc(SCC(=O)N(C)c3ccccc3)o2)cs1 | x | -5 | x | x
Cc1nn(-c2nc3ccccc3s2)c(N)c1-c1ccccc1 | 21 | 28 | 0.5 | 52*
O=C(Nc1ccc2c(c1)OCO2)c1noc2c1CCCCC2 | 34 | 47 | 0.4 | 57*
O=C(O)c1ccc(NC2=C/C(=N/S(=O)(=O)c3cccs3)c3ccccc3C2=O)cc1 | x | 55* | x | x
Cc1ccccc1OCC(=O)Nc1nc2ccccc2[nH]1 | 44 | -2 | 0.2 | 84*
COc1ccc(-c2cn3ccc4ccccc4c3n2)cc1 | 38 | 46 | 0.3 | 68*
CCOC(=O)N1CCC(NC(=O)c2ccc3c(c2)N(C)C(=O)/C(=C/c2cccc(OC)c2)S3)CC1 | x | 21 | x | x
CCC(=O)Nc1ccc(-c2nc3ccccc3c(=O)o2)cc1 | 41 | 48 | 0.3 | 74*
CS(=O)(=O)c1nc(-c2ccc(Br)cc2)cc(-c2ccccc2)c1C#N | 31 | 88* | 1.1 | -7
CCN(CC)C(=O)CSc1nc2ccc(NC(=O)CSc3nnc(COc4ccccc4C)n3C)cc2s1 | 4 | 7 | 1 | -4
CN1CCC(N2CCN(C3CN(Cc4ccccc4)S(=O)(=O)C3)CC2)CC1 (configuration not stated) | x | -4 | x | x
SMILES | PPC-1+TRAIL kill | C8 TRAIL sens | FLuc stim CS | FLuc inhib CS
CCN(C(=O)COC(=O)c1n[nH]c2ccccc12)c1ccccc1 | x | 9 | x | x
O=C(/C=C/c1ccc([N+](=O)[O-])cc1)Nc1ncc([N+](=O)[O-])s1 | 18 | 59* | 0.4 | 61*
CC(C)NC(=O)c1cc2n(n1)C(C(F)(F)F)CC(c1ccco1)N2 (configuration not stated) | 8 | 9 | 1.1 | -5
CCc1ccc(C2=NN(C(=O)CCC(=O)O)C(c3cccs3)C2)cc1 (configuration not stated) | x | 15 | x | x
CC(C)Cc1nnc(NC(=O)CCC(=O)NC2CCCC2)s1 | x | -10 | x | x
O=Cc1c(-c2ccccc2)cc2oc3ccccc3cc1-2 | x | 51* | x | x
N#CC(=C1CCCC1)c1nc(-c2ccccc2)cs1 | 30 | 44 | 0.5 | 54*
O=C(Nc1cccnc1)c1cc(-c2ccccc2)on1 | 17 | 8 | 0.3 | 65*
N/C(=N\OC(=O)COc1ccccc1Cl)c1ccccn1 | 22 | 21 | 0.7 | 34
O=C(Nc1ccc(NC(=O)C2CC2)cn1)c1ccccc1 | x | 50* | x | x
CCN(C[C@H]1N[C@@](CC)(C(=O)OC)[C@H]2C(=O)N(C)C(=O)[C@@H]12)S(=O)(=O)c1ccc(OC(F)(F)F)cc1 | x | -1 | x | x
NC(=S)Cc1nc2n(n1)Cc1ccccc1-2 | 16 | 2 | 1 | -3
